In ChEMBL document CHEMBL4364256, “Design, synthesis and biological evaluation of antimicrobial diarylimine and -amine compounds targeting the interaction between the bacterial NusB and NusE proteins” (Eur J Med Chem, 2019):
Values after ≈ are worked out from the molar mass of the structure shown. Values belong to the molecule of their own block, whether it stands above or below them.

Legend:
[1] = tested on: Bacillus subtilis; experiment: Inhibition of N-terminal LgBiT-fused Bacillus subtilis NusB expressed in Escherichia coli BL21(DE3)pLysS interaction with C- terminal SmBiT-fused Bacillus subtilis NusE expressed in Escherichia coli BL21(DE3)pLysS at 100 uM preincubated for 10 mins followed by NusE addition and measured after 10 mins by nano-glo luciferase assay relative to control
In short: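 NusB and NusE were mixed 1:1 at 1 µM in PBS, with compound at 100 µM. The read-out was percent inhibition of the NusB-NusE interaction.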

[2] = tested on: Enterococcus faecium; experiment: Antimicrobial activity against Enterococcus faecium ATCC 19433 incubated for 20 hrs by microdilution method; assay type: functional; conditions: ATCC 19433, 20 h
In short: (§1)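 Broth microdilution MIC testing done following CLSI guidelines.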

[3] = tested on: Streptococcus pneumoniae; experiment: Antimicrobial activity against Streptococcus pneumoniae ATCC 49619 incubated for 20 hrs by microdilution method; assay type: functional; conditions: ATCC 49619, 20 h; in short: as §1
[4] = tested on: Acinetobacter baumannii; experiment: Antimicrobial activity against Acinetobacter baumannii ATCC 19606 incubated for 20 hrs by microdilution method; assay type: functional; conditions: ATCC 19606 = CIP 70.34 = JCM 6841, 20 h; in short: as §1
[5] = tested on: Pseudomonas aeruginosa; experiment: Antimicrobial activity against Pseudomonas aeruginosa ATCC 27853 incubated for 20 hrs by microdilution method; assay type: functional; conditions: ATCC 27853, 20 h; in short: as §1
[6] = tested on: Staphylococcus aureus; experiment: microbe, parasite or virus in culture; conditions: ATCC 25923, 20 h
[7] = tested on: Staphylococcus aureus; experiment: microbe, parasite or virus in culture; conditions: ATCC 29213, 20 h
[8] = microbe, parasite or virus in culture; conditions: Enterobacter cloacae, ATCC 13047, 20 h

inhibition [1]: 53.6%
MIC [2]: 32 µg/mL (≈ 115 µM)
MIC [3]: 16 µg/mL (≈ 57.4 µM)
MIC [4]: > 256 µg/mL
MIC [5]: 256 µg/mL (≈ 919 µM)
MIC [6]: 8 µg/mL (≈ 28.7 µM)
MIC [7]: 4 µg/mL (≈ 14.4 µM)
MIC [8]: 128 µg/mL (≈ 459 µM)
SMILES: O=[N+]([O-])c1ccc(O)c(CNc2ccc(Cl)cc2)c1

inhibition [1]: 48.2%
MIC [2]: 32 µg/mL (≈ 119 µM)
MIC [3]: 16 µg/mL (≈ 59.6 µM)
MIC [4]: 64 µg/mL (≈ 239 µM)
MIC [5]: > 256 µg/mL
MIC [6]: 8 µg/mL (≈ 29.8 µM)
MIC [7]: 8 µg/mL (≈ 29.8 µM)
MIC [8]: > 256 µg/mL
SMILES: C#Cc1cccc(NCc2ccc([N+](=O)[O-])cc2O)c1

inhibition [1]: 56.2%
MIC [2]: > 256 µg/mL
MIC [3]: 32 µg/mL (≈ 103 µM)
MIC [4]: 256 µg/mL (≈ 825 µM)
MIC [5]: > 256 µg/mL
MIC [6]: 16 µg/mL (≈ 51.6 µM)
MIC [7]: 64 µg/mL (≈ 206 µM)
MIC [8]: 256 µg/mL (≈ 825 µM)
SMILES: O=[N+]([O-])c1ccc(O)c(/C=N/c2cccc(C(F)(F)F)c2)c1

inhibition [1]: 61.7%
MIC [2]: 16 µg/mL (≈ 51.2 µM)
MIC [3]: 16 µg/mL (≈ 51.2 µM)
MIC [4]: 64 µg/mL (≈ 205 µM)
MIC [5]: > 256 µg/mL
MIC [6]: 4 µg/mL (≈ 12.8 µM)
MIC [7]: 4 µg/mL (≈ 12.8 µM)
MIC [8]: 256 µg/mL (≈ 820 µM)
SMILES: O=[N+]([O-])c1ccc(O)c(CNc2cccc(C(F)(F)F)c2)c1

inhibition [1]: 4.6%
MIC [2]: 128 µg/mL (≈ 524 µM)
MIC [3]: 64 µg/mL (≈ 262 µM)
MIC [4]: 256 µg/mL (≈ 1050 µM)
MIC [5]: > 256 µg/mL
MIC [6]: 16 µg/mL (≈ 65.5 µM)
MIC [7]: 32 µg/mL (≈ 131 µM)
MIC [8]: > 256 µg/mL
SMILES: O=[N+]([O-])c1ccc(O)c(CNc2ccccc2)c1

inhibition [1]: 53.1%
MIC [2]: 256 µg/mL (≈ 825 µM)
MIC [3]: 32 µg/mL (≈ 103 µM)
MIC [4]: > 256 µg/mL
MIC [5]: > 256 µg/mL
MIC [6]: 8 µg/mL (≈ 25.8 µM)
MIC [7]: 16 µg/mL (≈ 51.6 µM)
MIC [8]: > 256 µg/mL
SMILES: O=[N+]([O-])c1ccc(O)c(/C=N/c2ccccc2C(F)(F)F)c1

The next lines start with the molecule.

SMILES: C#Cc1cccc(/N=C/c2cc(O)ccc2[N+](=O)[O-])c1
inhibition [1]: 52.2%
MIC [2]: > 256 µg/mL
MIC [3]: > 256 µg/mL
MIC [4]: 256 µg/mL (≈ 961 µM)
MIC [5]: > 256 µg/mL
MIC [6]: 256 µg/mL (≈ 961 µM)
MIC [7]: 256 µg/mL (≈ 961 µM)
MIC [8]: > 256 µg/mL

SMILES: C#Cc1cccc(/N=C/c2cc(C(=O)OC)ccc2O)c1
inhibition [1]: 41.4%
MIC [2]: > 256 µg/mL
MIC [3]: 128 µg/mL (≈ 458 µM)
MIC [4]: 64 µg/mL (≈ 229 µM)
MIC [5]: 256 µg/mL (≈ 917 µM)
MIC [6]: 128 µg/mL (≈ 458 µM)
MIC [7]: > 256 µg/mL
MIC [8]: > 256 µg/mL

SMILES: C#Cc1cccc(/N=C/c2ccccc2O)c1
inhibition [1]: 25.7%
MIC [2]: > 256 µg/mL
MIC [3]: > 256 µg/mL
MIC [4]: > 256 µg/mL
MIC [5]: > 256 µg/mL
MIC [6]: 256 µg/mL (≈ 1160 µM)
MIC [7]: > 256 µg/mL
MIC [8]: > 256 µg/mL

SMILES: C#Cc1cccc(NCc2cc(OC)ccc2O)c1
inhibition [1]: 58.3%
MIC [2]: 64 µg/mL (≈ 253 µM)
MIC [3]: 8 µg/mL (≈ 31.6 µM)
MIC [4]: > 256 µg/mL
MIC [5]: > 256 µg/mL
MIC [6]: 64 µg/mL (≈ 253 µM)
MIC [7]: 32 µg/mL (≈ 126 µM)
MIC [8]: > 256 µg/mL

SMILES: C#Cc1ccc(/N=C/c2cc([N+](=O)[O-])ccc2O)cc1
inhibition [1]: 76.3%
MIC [2]: 128 µg/mL (≈ 481 µM)
MIC [3]: 64 µg/mL (≈ 240 µM)
MIC [4]: > 256 µg/mL
MIC [5]: > 256 µg/mL
MIC [6]: 4 µg/mL (≈ 15 µM)
MIC [7]: 16 µg/mL (≈ 60.1 µM)
MIC [8]: > 256 µg/mL

SMILES: O=[N+]([O-])c1ccc(O)c(/C=N/c2ccc(O)cc2)c1
inhibition [1]: 89.1%
MIC [2]: > 256 µg/mL
MIC [3]: 64 µg/mL (≈ 248 µM)
MIC [4]: > 256 µg/mL
MIC [5]: > 256 µg/mL
MIC [6]: 4 µg/mL (≈ 15.5 µM)
MIC [7]: 8 µg/mL (≈ 31 µM)
MIC [8]: > 256 µg/mL

SMILES: C#Cc1cccc(/N=C/c2cccc([N+](=O)[O-])c2O)c1
inhibition [1]: 87.7%
MIC [2]: 256 µg/mL (≈ 961 µM)
MIC [3]: 256 µg/mL (≈ 961 µM)
MIC [4]: > 256 µg/mL
MIC [5]: 256 µg/mL (≈ 961 µM)
MIC [6]: 256 µg/mL (≈ 961 µM)
MIC [7]: 256 µg/mL (≈ 961 µM)
MIC [8]: > 256 µg/mL

SMILES: C#Cc1cccc(/N=C/c2cc(C#N)ccc2O)c1
inhibition [1]: 61.3%
MIC [2]: 256 µg/mL (≈ 1040 µM)
MIC [3]: 128 µg/mL (≈ 520 µM)
MIC [4]: > 256 µg/mL
MIC [5]: > 256 µg/mL
MIC [6]: 32 µg/mL (≈ 130 µM)
MIC [7]: 64 µg/mL (≈ 260 µM)
MIC [8]: > 256 µg/mL

SMILES: C#Cc1cccc(/N=C/c2cccc([N+](=O)[O-])c2)c1
inhibition [1]: 24.7%
MIC [2]: > 256 µg/mL
MIC [3]: > 256 µg/mL
MIC [4]: 16 µg/mL (≈ 63.9 µM)
MIC [5]: > 256 µg/mL
MIC [6]: 256 µg/mL (≈ 1020 µM)
MIC [7]: 128 µg/mL (≈ 511 µM)
MIC [8]: > 256 µg/mL

SMILES: C#Cc1cccc(/N=C/c2ccc([N+](=O)[O-])cc2O)c1
inhibition [1]: 46.7%
MIC [2]: > 256 µg/mL
MIC [3]: 128 µg/mL (≈ 481 µM)
MIC [4]: > 256 µg/mL
MIC [5]: > 256 µg/mL
MIC [6]: 64 µg/mL (≈ 240 µM)
MIC [7]: 256 µg/mL (≈ 961 µM)
MIC [8]: > 256 µg/mL

SMILES: C#Cc1cccc(NCc2ccccc2O)c1
inhibition [1]: 20.3%
MIC [2]: > 256 µg/mL
MIC [3]: > 256 µg/mL
MIC [4]: > 256 µg/mL
MIC [5]: > 256 µg/mL
MIC [6]: > 256 µg/mL
MIC [7]: > 256 µg/mL
MIC [8]: > 256 µg/mL

SMILES: CO[C@H]1/C=C/O[C@@]2(C)Oc3c(C)c(O)c4c(O)c(c(/C=N/N5CCN(C)CC5)c(O)c4c3C2=O)NC(=O)/C(C)=C\C=C\[C@H](C)[C@H](O)[C@@H](C)[C@@H](O)[C@@H](C)[C@H](OC(C)=O)[C@@H]1C [RIFAMPIN]
MIC [2]: 2 µg/mL (≈ 2.43 µM)
MIC [3]: 0.0625 µg/mL (≈ 0.0759 µM)
MIC [4]: 4 µg/mL (≈ 4.86 µM)
MIC [5]: > 256 µg/mL
MIC [6]: 0.0125 µg/mL (≈ 0.0152 µM)
MIC [7]: 0.0125 µg/mL (≈ 0.0152 µM)
MIC [8]: > 256 µg/mL
